The structures appear in SMILES notation. Values after ≈ are worked out from the molar mass of the structure shown.

These results are taken from ChEMBL document CHEMBL2401654, “Synthesis, characterization, and biological assessment of the four stereoisomers of the H(3) receptor antagonist 5-fluoro-2-methyl-N-[2-methyl-4-(2-methyl[1,3']bipyrrolidinyl-1'-yl)phenyl]benzamide” (Bioorg Med Chem Lett, 2013).

Series [1] is described as follows: Genotoxicity in micronucleus (unknown origin).
The next series has as its target T1, Cytochrome P450 1A2 (Homo sapiens, UniProt P05177).
T1 sequence (P05177 whole entry): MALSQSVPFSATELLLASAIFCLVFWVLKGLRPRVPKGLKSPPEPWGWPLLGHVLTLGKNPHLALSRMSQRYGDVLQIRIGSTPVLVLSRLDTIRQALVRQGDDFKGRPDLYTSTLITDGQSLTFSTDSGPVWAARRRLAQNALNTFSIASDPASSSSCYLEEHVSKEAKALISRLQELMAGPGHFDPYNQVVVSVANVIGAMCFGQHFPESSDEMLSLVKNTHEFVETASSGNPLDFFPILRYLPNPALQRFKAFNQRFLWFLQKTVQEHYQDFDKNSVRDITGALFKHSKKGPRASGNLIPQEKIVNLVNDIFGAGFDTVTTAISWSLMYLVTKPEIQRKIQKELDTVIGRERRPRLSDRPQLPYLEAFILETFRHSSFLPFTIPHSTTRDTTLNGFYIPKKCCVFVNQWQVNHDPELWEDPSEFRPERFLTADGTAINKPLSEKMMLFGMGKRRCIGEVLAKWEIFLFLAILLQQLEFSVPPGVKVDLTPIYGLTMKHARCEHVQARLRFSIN
In words: Inhibition of CYP1A2 (unknown origin). It counts as ADME.

The target of another series is T2, Cytochrome P450 2B6 (Homo sapiens, UniProt P20813).
T2 sequence (P20813 whole entry): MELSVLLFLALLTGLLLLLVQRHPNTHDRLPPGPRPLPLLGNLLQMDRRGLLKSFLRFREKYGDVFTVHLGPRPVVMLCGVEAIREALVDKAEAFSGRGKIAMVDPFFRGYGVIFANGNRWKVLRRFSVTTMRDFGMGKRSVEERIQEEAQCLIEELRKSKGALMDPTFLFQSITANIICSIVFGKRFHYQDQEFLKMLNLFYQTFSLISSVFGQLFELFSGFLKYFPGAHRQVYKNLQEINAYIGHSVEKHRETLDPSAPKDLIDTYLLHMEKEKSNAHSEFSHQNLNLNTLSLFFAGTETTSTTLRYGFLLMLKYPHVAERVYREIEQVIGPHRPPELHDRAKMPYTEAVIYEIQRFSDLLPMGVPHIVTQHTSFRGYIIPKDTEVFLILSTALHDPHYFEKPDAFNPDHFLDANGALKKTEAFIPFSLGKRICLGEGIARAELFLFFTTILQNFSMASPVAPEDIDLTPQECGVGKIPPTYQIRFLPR
In words: Inhibition of CYP2B6 (unknown origin). The format is ADME.

Series [2] has as its target T3, hERG (KCNH2) (Homo sapiens, UniProt Q12809). In words: Inhibition of human ERG transfected in CHO cells at 1 uM by patch clamp assay relative to control. The note with it: CHO cells transfected with human ERG. It counts as cell-based. The gist of the method: (§1)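 Whole-cell patch clamp on CHO cells stably transfected with the human ERG gene.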
The nature of series [3]: Distribution coefficient, log D of the compound. The format is physicochemical. The settings on record: octanol/water.
Series [4] deals with Histamine H3 receptor (Rattus norvegicus, UniProt Q9QYN8). In words: Displacement of [3H]N-alpha-methylhistamine from recombinant rat histamine H3 receptor transfected in CHO cell membranes after 1 hr by scintillation counting analysis. On the set-up: species or system Membrane. The gist of the method:
(§2)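 Radioligand displacement of [3H]N-α-methylhistamine using membranes from CHO cells stably transfected with recombinant human or rat H3 receptor. Ki is presented as a range of multiple experiments (n ≥ 3).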
For orientation: Displacement assays read how much labelled ligand stays bound in the presence of the test substance.

A short description of series [5]: Drug metabolism in rat liver microsomes at 5 uM after 20 mins. The note with it: read-out: Drug metabolism. It counts as ADME, Microsome. The gist of the method:
(§3)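 Substrate at 5 µM incubated at 37 °C for 20 min with in-house liver microsome preparations (human, mouse or rat). Reported as the percentage of parent compound metabolized.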

Series [6] deals with Voltage-gated inwardly rectifying potassium channel KCNH2 (Homo sapiens, UniProt Q12809). In words: Inhibition of human ERG transfected in CHO cells by patch clamp assay. The format is cell-based. In short, it runs like this: as §1
Sequence of Voltage-gated inwardly rectifying potassium channel KCNH2 (Q12809 whole entry): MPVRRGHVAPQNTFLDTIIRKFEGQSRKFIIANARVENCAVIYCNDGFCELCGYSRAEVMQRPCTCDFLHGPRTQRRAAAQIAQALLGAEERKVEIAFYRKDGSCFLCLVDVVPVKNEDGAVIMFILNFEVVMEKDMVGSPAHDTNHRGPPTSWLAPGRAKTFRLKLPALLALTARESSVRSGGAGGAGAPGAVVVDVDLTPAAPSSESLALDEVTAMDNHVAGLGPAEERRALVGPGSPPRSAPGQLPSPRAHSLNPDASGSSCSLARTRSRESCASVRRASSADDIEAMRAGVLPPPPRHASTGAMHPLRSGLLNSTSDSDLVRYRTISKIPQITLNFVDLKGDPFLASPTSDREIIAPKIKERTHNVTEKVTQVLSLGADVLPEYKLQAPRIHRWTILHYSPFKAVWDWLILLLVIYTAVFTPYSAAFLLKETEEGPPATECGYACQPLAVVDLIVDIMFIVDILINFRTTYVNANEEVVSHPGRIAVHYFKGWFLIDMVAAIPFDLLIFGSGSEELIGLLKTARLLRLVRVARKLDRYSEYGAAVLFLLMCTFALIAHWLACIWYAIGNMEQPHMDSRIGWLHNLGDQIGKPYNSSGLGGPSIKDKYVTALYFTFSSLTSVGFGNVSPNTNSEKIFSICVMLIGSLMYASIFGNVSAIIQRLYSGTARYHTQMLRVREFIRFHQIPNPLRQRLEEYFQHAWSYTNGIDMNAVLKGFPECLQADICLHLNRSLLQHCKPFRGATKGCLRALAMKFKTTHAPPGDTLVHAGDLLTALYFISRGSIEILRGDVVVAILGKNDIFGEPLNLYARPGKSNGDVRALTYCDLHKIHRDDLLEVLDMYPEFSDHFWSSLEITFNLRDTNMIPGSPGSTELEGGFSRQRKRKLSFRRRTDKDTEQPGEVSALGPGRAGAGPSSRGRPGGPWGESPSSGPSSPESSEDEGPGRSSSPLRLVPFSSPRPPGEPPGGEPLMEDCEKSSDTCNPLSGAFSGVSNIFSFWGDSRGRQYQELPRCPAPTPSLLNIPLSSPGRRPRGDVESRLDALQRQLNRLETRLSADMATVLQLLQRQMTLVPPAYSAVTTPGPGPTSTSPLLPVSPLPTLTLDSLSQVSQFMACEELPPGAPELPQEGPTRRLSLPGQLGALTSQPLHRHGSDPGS
The target in another series is Cytochrome P450 2D6 (Homo sapiens, UniProt P10635). Kind of series: Inhibition of CYP2D6 (unknown origin). The format is ADME.
Sequence of Cytochrome P450 2D6 (P10635 whole entry): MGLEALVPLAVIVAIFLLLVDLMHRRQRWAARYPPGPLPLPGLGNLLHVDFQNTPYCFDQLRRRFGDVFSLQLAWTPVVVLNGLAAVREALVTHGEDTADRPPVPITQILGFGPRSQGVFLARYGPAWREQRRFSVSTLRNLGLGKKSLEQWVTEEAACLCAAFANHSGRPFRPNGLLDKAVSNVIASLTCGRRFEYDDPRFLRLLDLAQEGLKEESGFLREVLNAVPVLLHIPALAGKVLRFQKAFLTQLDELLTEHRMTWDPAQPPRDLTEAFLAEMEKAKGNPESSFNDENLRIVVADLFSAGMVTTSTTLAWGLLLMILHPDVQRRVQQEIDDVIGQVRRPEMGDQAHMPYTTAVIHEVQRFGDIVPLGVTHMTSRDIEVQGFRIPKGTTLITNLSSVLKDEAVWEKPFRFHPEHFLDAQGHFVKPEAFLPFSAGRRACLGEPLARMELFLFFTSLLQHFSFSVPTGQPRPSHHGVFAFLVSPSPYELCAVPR
Another series addresses Cytochrome P450 2C9 (Homo sapiens, UniProt P11712). In words: Inhibition of CYP2C9 (unknown origin). It counts as ADME.
The target of the next series is Cytochrome P450 3A4 (Homo sapiens, UniProt P08684). In words: Inhibition of CYP3A4 (unknown origin). The format is ADME.
Sequence of Cytochrome P450 3A4 (P08684 whole entry): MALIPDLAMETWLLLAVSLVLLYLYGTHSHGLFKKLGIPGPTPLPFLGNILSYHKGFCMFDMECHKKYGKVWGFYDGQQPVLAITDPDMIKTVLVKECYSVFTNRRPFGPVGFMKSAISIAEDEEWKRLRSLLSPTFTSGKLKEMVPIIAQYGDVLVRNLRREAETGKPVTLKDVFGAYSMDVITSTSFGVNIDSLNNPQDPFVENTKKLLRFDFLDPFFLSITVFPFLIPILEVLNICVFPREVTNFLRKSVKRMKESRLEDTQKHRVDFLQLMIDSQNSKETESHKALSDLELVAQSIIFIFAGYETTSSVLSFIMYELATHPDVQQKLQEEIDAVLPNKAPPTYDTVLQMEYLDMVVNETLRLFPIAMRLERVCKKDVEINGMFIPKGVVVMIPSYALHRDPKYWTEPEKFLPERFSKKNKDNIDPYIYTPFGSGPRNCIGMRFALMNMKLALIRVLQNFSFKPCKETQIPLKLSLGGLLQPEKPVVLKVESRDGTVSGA
Series [7] can be described thus: Solubility of the compound in PBS buffer at pH 7.4. The format is physicochemical. In short, it runs like this: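 Solubility measured in PBS at pH 7.4.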
In another series the test system is Salmonella typhimurium. In words: Mutagenic activity in Salmonella typhimurium by Ames test. It counts as toxicity, organism-based. The note with it: salmonella enterica subsp. enterica serovar typhimurium.
Series [8] is described as follows: Drug metabolism in mouse liver microsomes at 5 uM after 20 mins. The format is ADME, Microsome. The note with it: read-out: Drug metabolism. In short, it runs like this:
as §3
Background: Microsomes from liver hold many membrane-bound enzymes, among them those of drug oxidation.

A short description of series [9]: Drug metabolism in human liver microsomes at 5 uM after 20 mins. It counts as ADME, Microsome. The note with it: read-out: Drug metabolism. In short, it runs like this:
as §3

Series [10] concerns the target T3, hERG (KCNH2). In words: Inhibition of human ERG transfected in CHO cells at 10 uM by patch clamp assay relative to control. It counts as cell-based. The note with it: CHO cells transfected with human ERG. In short, it runs like this:
as §1

Series [11] in a line: Partition coefficient, log P of the compound. The note with it: octanol/water. It counts as physicochemical.
The target of the next series is Cytochrome P450 2C19 (Homo sapiens, UniProt P33261). Kind of series: Inhibition of CYP2C19 (unknown origin). The format is ADME.
Sequence of Cytochrome P450 2C19 (P33261 whole entry): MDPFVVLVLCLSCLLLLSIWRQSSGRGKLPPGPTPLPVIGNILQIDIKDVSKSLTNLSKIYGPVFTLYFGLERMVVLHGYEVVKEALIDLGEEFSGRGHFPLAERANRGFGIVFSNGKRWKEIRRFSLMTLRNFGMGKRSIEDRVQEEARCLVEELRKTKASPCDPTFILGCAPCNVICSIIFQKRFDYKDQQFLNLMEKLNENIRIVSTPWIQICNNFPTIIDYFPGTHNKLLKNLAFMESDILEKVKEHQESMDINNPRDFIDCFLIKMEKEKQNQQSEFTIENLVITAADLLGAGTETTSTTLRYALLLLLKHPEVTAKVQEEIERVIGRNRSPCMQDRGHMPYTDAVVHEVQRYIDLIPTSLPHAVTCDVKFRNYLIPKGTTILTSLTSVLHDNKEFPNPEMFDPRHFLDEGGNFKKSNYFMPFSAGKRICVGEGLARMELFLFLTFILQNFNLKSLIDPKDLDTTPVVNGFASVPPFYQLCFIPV
The target of series [12] is Histamine H3 receptor (Homo sapiens, UniProt Q9Y5N1). Kind of series: Displacement of [3H]N-alpha-methylhistamine from recombinant human histamine H3 receptor transfected in CHO cell membranes after 1 hr by scintillation counting analysis. The gist of the method:
as §2

T3 sequence (Q12809 whole entry): as the sequence (Q12809 whole entry) above
Sequence of Histamine H3 receptor (Homo sapiens, UniProt Q9Y5N1) (Q9Y5N1 whole entry): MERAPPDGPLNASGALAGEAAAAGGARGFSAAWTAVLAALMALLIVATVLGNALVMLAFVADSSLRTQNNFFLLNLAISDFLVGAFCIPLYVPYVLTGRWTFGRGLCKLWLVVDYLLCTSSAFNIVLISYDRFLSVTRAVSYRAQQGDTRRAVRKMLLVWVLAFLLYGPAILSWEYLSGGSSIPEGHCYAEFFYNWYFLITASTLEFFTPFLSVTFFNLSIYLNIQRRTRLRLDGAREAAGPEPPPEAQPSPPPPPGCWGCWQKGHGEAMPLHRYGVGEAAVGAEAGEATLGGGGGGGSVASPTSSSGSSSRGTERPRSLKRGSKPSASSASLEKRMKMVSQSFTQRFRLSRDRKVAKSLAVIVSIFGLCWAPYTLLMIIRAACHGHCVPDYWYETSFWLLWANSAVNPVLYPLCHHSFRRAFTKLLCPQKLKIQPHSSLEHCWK
Sequence of Histamine H3 receptor (Rattus norvegicus, UniProt Q9QYN8) (Q9QYN8 whole entry): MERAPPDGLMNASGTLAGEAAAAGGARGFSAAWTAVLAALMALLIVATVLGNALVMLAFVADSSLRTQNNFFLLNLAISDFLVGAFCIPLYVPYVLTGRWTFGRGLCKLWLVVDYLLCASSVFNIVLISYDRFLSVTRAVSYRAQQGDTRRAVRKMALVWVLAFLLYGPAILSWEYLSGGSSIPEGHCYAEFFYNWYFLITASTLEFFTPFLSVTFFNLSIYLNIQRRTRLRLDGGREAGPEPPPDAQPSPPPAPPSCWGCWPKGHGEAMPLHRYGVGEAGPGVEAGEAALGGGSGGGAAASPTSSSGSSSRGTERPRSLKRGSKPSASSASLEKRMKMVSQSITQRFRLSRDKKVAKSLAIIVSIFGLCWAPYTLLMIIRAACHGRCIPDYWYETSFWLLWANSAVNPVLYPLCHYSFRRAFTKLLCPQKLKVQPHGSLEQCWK

As usually defined, the IC50 is the midpoint of a concentration-inhibition curve. A low value points to greater potency in that assay. A word on the inhibition: it is the drop in the measured response relative to a control, in per cent. A lower inhibition goes with little suppression. One may read the logD as lipophilicity at a set pH, counting ionised and neutral species. What is called Ki is the equilibrium dissociation constant of an inhibitor or competing ligand from its target. What is called solubility is the dissolved amount per volume that the medium holds. A high value points to much dissolved substance. Broadly, the logP is the decadic logarithm of the partition coefficient of the neutral form, usually between octanol and water. Lower therefore signals a more hydrophilic compound. Consider `Cc1cc(N2CC[C@@H](N3CCC[C@@H]3C)C2)ccc1NC(=O)c1cc(F)ccc1C`, for which the Activity result (in series [1]; in the series on Salmonella typhimurium) was “Non-toxic” in each case. The IC50 against Cytochrome P450 1A2 is above 30 µM; at Cytochrome P450 2B6, above 30 µM; in series [6] it was 1.8 µM; against Cytochrome P450 2D6, above 30 µM; on Cytochrome P450 2C9, above 30 µM; on Cytochrome P450 3A4, above 30 µM. The compound further gave an IC50 on Cytochrome P450 2C19 above 30 µM. In addition, the inhibition at 1 µM against hERG (KCNH2) [2] was 38.8%. For the same compound, the log distribution coefficient (logD) in [3] is 2.09. In addition, the inhibitory constant (Ki) is 0.011 µM on Histamine H3 receptor [4] and 0.018 µM at Histamine H3 receptor [12]. For the same compound, the results for the metabolised at 20 min, 5 µM in series [5], in series [8] and in [9] were 36%, 20% and 5%, respectively. The same compound yielded a solubility in [7] of 0.0885 mg/mL (≈ 224 µM). On hERG (KCNH2) [10], the inhibition at 10 µM worked out at 88.6%. In series [11], the logP was 3.55.
